# How the values were obtained:
# Staphylococcus aureus [1] = test: Antibacterial activity against methicillin resistant Staphylococcus aureus N315 assessed as reduction in bacterial cell viability incubated for 24 hrs by two fold serial dilution method; assay type: functional; details: N315, 24 h
# In short: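 MIC by two-fold serial dilution following CLSI, with chloromycin and norfloxacin as reference drugs.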
# Enterococcus faecalis = test: Antibacterial activity against Enterococcus faecalis assessed as reduction in bacterial cell viability incubated for 24 hrs by two fold serial dilution method; assay type: functional
# In short: (§1)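 Broth two-fold serial dilution run to CLSI guidelines. Chloromycin, norfloxacin and fluconazole served as reference drugs.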
# Staphylococcus aureus [2] = test: Antibacterial activity against Staphylococcus aureus assessed as reduction in bacterial cell viability incubated for 24 hrs by two fold serial dilution method; assay type: functional; in short: as §1
# Staphylococcus aureus [3] = test: Antibacterial activity against Staphylococcus aureus ATCC 25923 assessed as reduction in bacterial cell viability incubated for 24 hrs by two fold serial dilution method; assay type: functional; details: ATCC 25923, 24 h; in short: as §1
# Staphylococcus aureus [4] = test: Antibacterial activity against Staphylococcus aureus ATCC 29213 assessed as reduction in bacterial cell viability incubated for 24 hrs by two fold serial dilution method; assay type: functional; details: ATCC 29213, 24 h; in short: as §1
# Klebsiella pneumoniae = test: Antibacterial activity against Klebsiella pneumoniae assessed as reduction in bacterial cell viability incubated for 24 hrs by two fold serial dilution method; assay type: functional; in short: as §1
# Escherichia coli [5] = test: Antibacterial activity against Escherichia coli ATCC 25922 assessed as reduction in bacterial cell viability incubated for 24 hrs by two fold serial dilution method; assay type: functional; details: ATCC 25922, 24 h; in short: as §1
# Escherichia coli [6] = test: Antibacterial activity against Escherichia coli assessed as reduction in bacterial cell viability incubated for 24 hrs by two fold serial dilution method; assay type: functional; in short: as §1
# Pseudomonas aeruginosa [7] = test: Antibacterial activity against Pseudomonas aeruginosa assessed as reduction in bacterial cell viability incubated for 24 hrs by two fold serial dilution method; assay type: functional; in short: as §1
# Pseudomonas aeruginosa [8] = test: Antibacterial activity against Pseudomonas aeruginosa ATCC 27853 assessed as reduction in bacterial cell viability incubated for 24 hrs by two fold serial dilution method; assay type: functional; details: ATCC 27853, 24 h; in short: as §1
# Acinetobacter baumannii = test: Antibacterial activity against Acinetobacter baumannii assessed as reduction in bacterial cell viability incubated for 24 hrs by two fold serial dilution method; assay type: functional; in short: as §1
# Candida albicans [9] = test: Antifungal activity against Candida albicans assessed as reduction in fungal cell viability incubated for 24 hrs by two fold serial dilution method; assay type: functional; in short: as §1
# Candida albicans [10] = test: Antifungal activity against Candida albicans ATCC 90023 assessed as reduction in fungal cell viability incubated for 24 hrs by two fold serial dilution method; assay type: functional; details: ATCC 90023, 24 h; in short: as §1
# Candida tropicalis = test: Antifungal activity against Candida tropicalis assessed as reduction in fungal cell viability incubated for 24 hrs by two fold serial dilution method; assay type: functional; in short: as §1
# Aspergillus fumigatus [11] = test: Antifungal activity against Aspergillus fumigatus assessed as reduction in fungal cell viability incubated for 24 hrs by two fold serial dilution method; assay type: functional; in short: as §1
# Candida parapsilosis = test: Antifungal activity against Candida parapsilosis ATCC 22019 assessed as reduction in fungal cell viability incubated for 24 hrs by two fold serial dilution method; details: Lodderomyces parapsilosis, ATCC 22019, 24 h
# Aspergillus fumigatus [12] = test: Potency index, ratio of MIC of fluconazole to MIC of compound for antifungal activity against Aspergillus fumigatus assessed as reduction in […] incubated for 24 hrs by two fold serial dilution method; assay type: functional
# Staphylococcus aureus [13] = test: Antibacterial activity against methicillin resistant Staphylococcus aureus assessed as fold change after 16 serial passages at 0.5 times of MIC incubated for 12 hrs by sequential passaging method; assay type: functional
Compound,MIC (Staphylococcus aureus [1]),MIC (Enterococcus faecalis),MIC (Staphylococcus aureus [2]),MIC (Staphylococcus aureus [3]),MIC (Staphylococcus aureus [4]),MIC (Klebsiella pneumoniae),MIC (Escherichia coli [5]),MIC (Escherichia coli [6]),MIC (Pseudomonas aeruginosa [7]),MIC (Pseudomonas aeruginosa [8]),MIC (Acinetobacter baumannii),MIC (Candida albicans [9]),MIC (Candida albicans [10]),MIC (Candida tropicalis),MIC (Aspergillus fumigatus [11]),MIC (Candida parapsilosis),Ratio (Aspergillus fumigatus [12]),fold change (FC) (Staphylococcus aureus [13])
CCn1cc(-c2csc(N)n2)c(=O)c2cc(F)c(N3CCN(CC(C)=O)CC3)cc21,72 µM,288 µM,144 µM,288 µM,575 µM,72 µM,288 µM,1150 µM,288 µM,36 µM,288 µM,575 µM,144 µM,288 µM,575 µM,288 µM,,
CCn1cc(-c2csc(N)n2)c(=O)c2cc(F)c(N3CCN(C/C(C)=N/O)CC3)cc21,72 µM,288 µM,72 µM,36 µM,144 µM,72 µM,72 µM,288 µM,288 µM,144 µM,288 µM,72 µM,72 µM,288 µM,288 µM,72 µM,,
CCn1cc(-c2csc(N)n2)c(=O)c2cc(F)c(N3CCN(C/C(=N/OC)c4ccc(F)cc4F)CC3)cc21,230 µM,460 µM,460 µM,460 µM,460 µM,460 µM,460 µM,460 µM,460 µM,460 µM,460 µM,920 µM,460 µM,460 µM,460 µM,920 µM,,
CCn1cc(-c2csc(N)n2)c(=O)c2cc(N3CCN(C/C(C)=N/OC)CC3)c(Cl)cc21,67 µM,135 µM,67 µM,135 µM,135 µM,135 µM,269 µM,269 µM,269 µM,135 µM,135 µM,539 µM,269 µM,269 µM,269 µM,67 µM,,
CCO/N=C(\C)CN1CCN(c2cc3c(cc2F)c(=O)c(-c2csc(N)n2)cn3CC)CC1,135 µM,68 µM,34 µM,135 µM,68 µM,135 µM,68 µM,135 µM,135 µM,135 µM,135 µM,1080 µM,542 µM,68 µM,542 µM,68 µM,,
CCn1cc(-c2csc(N)n2)c(=O)c2cc(F)c(N3CCN(C/C(C)=N/NC(N)=O)CC3)cc21,66 µM,526 µM,263 µM,132 µM,263 µM,526 µM,263 µM,263 µM,263 µM,132 µM,263 µM,526 µM,132 µM,132 µM,263 µM,66 µM,3,
CCn1cc(-c2csc(N)n2)c(=O)c2cc(F)c(N3CCN(C/C(=N/OC)c4ccc(Cl)cc4)CC3)cc21,29 µM,115 µM,231 µM,58 µM,231 µM,231 µM,461 µM,231 µM,231 µM,58 µM,115 µM,231 µM,463 µM,115 µM,461 µM,115 µM,,
CCn1cc(-c2csc(N)n2)c(=O)c2cc(N3CCN(C/C(=N/OC)c4ccc(OC)cc4)CC3)c(Cl)cc21,451 µM,451 µM,451 µM,451 µM,451 µM,451 µM,451 µM,451 µM,451 µM,451 µM,451 µM,451 µM,226 µM,226 µM,451 µM,451 µM,,
CCn1cc(C(=O)O)c(=O)c2cc(F)c(N3CCNCC3)cc21 [NORFLOXACIN],25 µM,13 µM,6 µM,3 µM,3 µM,13 µM,25 µM,50 µM,6 µM,2 µM,25 µM,,,,,,,16

# — ChEMBL document CHEMBL4351006, “A new exploration towards aminothiazolquinolone oximes as potentially multi-targeting antibacterial agents: Design, synthesis and evaluation acting on microbes, DNA, HSA and topoisomerase IV” (Eur J Med Chem, 2019)
